Experimental data published in PMC4100325 (Journal of toxicology and environmental health. Part A, 2014).

Columns and labels:
[1] = test system: lipid peroxidation (LP) in the livers of mice; experiment: lipid peroxidation; type: in vivo, B6C3F1 male mice; conditions: for slope of regression LP vs Dose: LP as nmoles TBARS/mg protein, dose mg/kg/day; for effect on LP in livers: gavage daily for 13 weeks; for intercept of regression LP vs Dose: regression analysis
Outline: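 Mice (6/group) received daily gavage of test compound (pH 7 aqueous) for 13 weeks and were killed 24 hr post-dose. A 10% w/v liver homogenate in Tris-KCl (pH 7.4) was mixed with 1% phosphoric acid, 0.6% thiobarbituric acid and butylated hydroxyanisole, then heated at 100°C for 45 min. TBARS were extracted into n-butanol and read at 535 nm (ε 1.556 × 10^5 M−1 cm−1), normalised to Lowry protein. Means ± S.D. are reported; regression was against dose.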

liver = conditions: subchronic studies; ref Hassoun et al. 2010a; cited from earlier work
[2] = test system: superoxide anion (SA) production in the livers of mice; experiment: superoxide anion; type: in vivo, B6C3F1 male mice; conditions: for slope of regression SA vs Dose: SA as nmoles cytochrome c reduced/ min/ mg protein, dose mg/kg/day; for effect on SA production in livers: gavage daily for 13 weeks
Outline: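 After 13 weeks of daily gavage (test compound, aqueous pH 7; 6 mice/group), liver was homogenised 10% w/v in Tris-KCl, pH 7.4. Homogenate was incubated with 45 nmol cytochrome c in PBS, pH 7.2, for 15 min at 37°C. The reaction was stopped on ice and centrifuged, and the supernatant was read at 550 nm. Values were converted with ε 2.1 × 10^4 M−1 cm−1 to nmol reduced/min/mg Lowry protein; regression was against dose.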

[3] = 410 mg DCA/kg/day, subchronic studies; ref Hassoun et al, 2010a; cited from earlier work
[4] = test system: DNA single strand breaks in the livers of mice; experiment: DNA single strand breaks; type: in vivo, B6C3F1 male mice; conditions: for intercept of regression DNA-SSBs vs Dose / slope of regression DNA-SSBs vs Dose: DNA-SSBs as elution rate constant k; for slope of regression DNA-SSBs vs Dose: dose mg/kg/day; for effect on DNA SSB in livers: gavage daily for 13 weeks
Outline: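 Male B6C3F1 mice (6/group) were gavaged daily for 13 weeks with test compound in distilled water (pH 7) and killed 24 hr after the last dose. Liver was homogenised 25% w/v in KCl/NaCl/spermine/spermidine/sucrose/EDTA/EGTA/Tris/PMSF/2-mercaptoethanol buffer and spun at 3000 g to get nuclei. These were lysed on 5 µm filters (2% SDS, 25 mM EDTA, pH 10.3, 20 min), then eluted at pH 12.3 into seven 3 ml fractions. DNA was read by diaminobenzoic acid fluorescence (436/521 nm). k = −2.3 × slope of log10 %DNA retained vs eluate volume.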

[5] = liver/body weight ratio after subchronic gavage exposure; type: in vivo, B6C3F1 male mice; conditions: mean ± SD
Outline: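 Male B6C3F1 mice arrived at 6 weeks (~20 g) and were given test compound or water vehicle (pH 7) by daily gavage for 13 weeks, 6/group. Body weights were taken weekly. Animals were killed 24 hr after the last dose (CO2, cervical dislocation) and livers were weighed. Data are means ± S.D.; one-way ANOVA with Tukey post-hoc test.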

[6] = test system: cytochrome c reduction in liver homogenates; conditions: SOD added to assay mixture of liver homogenate; ref Hassoun and Dey, 2008; cited from earlier work

Molecule	slope of regression LP vs Dose [1]	effect on LP in livers [1]	intercept of regression LP vs Dose [1] [nmoles TBARS/mg protein]	threshold dose for hepatotoxicity (liver) [mg/kg/day]	slope of regression SA vs Dose [2]	effect on SA production in livers [2]	increase in liver/body weight ratio associated with hepatomegaly [3] [fold]	intercept of regression DNA-SSBs vs Dose [4]	slope of regression DNA-SSBs vs Dose [4]	effect on DNA SSB in livers [4]	Liver/body weight ratio ([5]; DCA 7.5 mg/kg/day by gavage for 13 weeks)	Liver/body weight ratio ([5]; DCA 15 mg/kg/day by gavage for 13 weeks)	Liver/body weight ratio ([5]; DCA 30 mg/kg/day by gavage for 13 weeks)	inhibition of cytochrome c reduction [6] [%]	Liver/body weight ratio ([5]; TCA 12.5 mg/kg/day by gavage for 13 weeks)	Liver/body weight ratio ([5]; TCA 25 mg/kg/day by gavage for 13 weeks)	Liver/body weight ratio ([5]; TCA 50 mg/kg/day by gavage for 13 weeks)
O=C(O)C(Cl)Cl [DCA, sodium dichloroacetate]	0.2041	dose-dependent increases	1.185	154	0.1036	dose-dependent increases	1.3	0.00215	0.000201	dose-dependent increases	0.054 ± 0.009	0.051 ± 0.002	0.053 ± 0.007				
superoxide dismutase [SOD]														91.1			
O=C(O)C(Cl)(Cl)Cl [TCA, sodium trichloroacetate]	0.0631	dose-dependent increases	0.870	410	0.0237	dose-dependent increases		0.00152	0.000052	dose-dependent increases					0.057 ± 0.003	0.055 ± 0.005	0.049 ± 0.005
